PMC5817038 (Bioorganic & medicinal chemistry letters, 2018)
Where two headings read alike, the source gives them in different places.

Columns and labels:
IDH1-R132H = IDH1-R132H (Homo sapiens, UniProt O75874, R132H); format: biochemical
wild-type IDH1 = conditions: read-out: IC50 against wild-type IDH1 (reported); literature value; cited from earlier work
[1] = system: IDH1-mutated glioma xenografts; conditions: cited from earlier work
[2] = normal mice; cited from earlier work
[3] = system: HCT116 colorectal carcinoma cell line expressing heterozygous IDH1-R132H; assay: Cell uptake of radiolabeled compounds, IDH1-mutated HCT116 vs isogenic WT-IDH1; format: cell-based
Summary of the method: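 Isogenic HCT116 lines expressing IDH1-R132H or wild-type IDH1 were incubated with the 125I-labelled iodo analogue or the 18F-labelled fluoro inhibitor, no-carrier-added, and cell-associated radioactivity was measured over time. Uptake ratio is mutant IDH1 over WT-IDH1 uptake. Three wells per point, mean ± SEM; Student's t-test, P < 0.05.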

[4] = system: IDH1-mutated astrocytoma cell line (IMA); assay: Cell uptake of radiolabeled compounds, IDH1-mutated astrocytoma; format: cell-based; conditions: time course
Summary of the method: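 Radioiodinated or 18F-labelled test compounds, prepared no-carrier-added, were incubated with IDH1-mutated cells and their isogenic WT-IDH1 counterparts. Uptake was followed over time, starting at 5 min, and compared between mutant and WT lines as uptake ratios. Each condition was run in three wells, reported as mean ± SEM, with significance by Student's t-test.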

[5] = system: HCT116 IDH1-R132H tumor xenografts; assay: Tissue distribution in athymic mice bearing IDH1-mutated HCT116 tumor xenografts; format: in vivo
Summary of the method: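 Athymic mice bearing IDH1-mutated HCT116 xenografts received either the 131I- or the 18F-labelled test compound, in separate groups. Tissues were sampled from 0.5 to 4 h after injection. Uptake is given as %ID/g, or as %ID for liver plus intestines. Five animals per time point, mean ± SEM. WT-IDH1 tumour-bearing mice were also examined at 1–4 h.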

Chain of IDH1-R132H (O75874 whole entry R132H): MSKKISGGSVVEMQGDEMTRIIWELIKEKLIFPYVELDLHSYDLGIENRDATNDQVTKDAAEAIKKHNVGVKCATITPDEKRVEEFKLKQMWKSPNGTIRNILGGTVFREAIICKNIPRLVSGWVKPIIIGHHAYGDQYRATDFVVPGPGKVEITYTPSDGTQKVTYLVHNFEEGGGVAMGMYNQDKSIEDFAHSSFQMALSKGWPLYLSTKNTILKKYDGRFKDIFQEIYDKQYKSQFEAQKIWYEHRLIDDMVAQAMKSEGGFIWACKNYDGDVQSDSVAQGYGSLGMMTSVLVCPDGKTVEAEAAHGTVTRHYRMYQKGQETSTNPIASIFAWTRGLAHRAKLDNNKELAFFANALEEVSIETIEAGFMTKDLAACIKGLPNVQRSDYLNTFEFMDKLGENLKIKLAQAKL

Cc1ccccc1C(C(=O)NC1CCCCC1)N(C(=O)Cn1ccnc1C)c1cccc(F)c1 (stereo not shown) [AGI-5198]
inhibition at 12.25 µM (IDH1-R132H; read-out: enzyme inhibition (maximal)): 100%
IC50 (wild-type IDH1): > 100 µM
D-2-HG production [1]: inhibit D-2-HG production
anti-tumor effect [1]: anti-tumor effects

Cc1ccccc1C(C(=O)NC1CCCC1)N(C(=O)Cn1cnc2ccccc21)c1cccc(F)c1 (stereo not shown) [ML-309]
blood-brain-barrier (BBB) permeability [2]: lack of blood-brain-barrier (BBB) permeability

Cc1ccccc1C(C(=O)NC1CCCCC1)N(C(=O)Cn1ccnc1C)c1cccc([18F])c1 (stereo not shown) [[^18F]AGI-5198]
uptake ratio IDH1-mutated/WT-IDH1 ([3]; HCT116, 5 min): about 1.6
uptake ratio IDH1-mutated/WT-IDH1 ([3]; HCT116, 30 min, remaining at that level until 120 min): ~2.0
uptake in IDH1-mutated vs WT-IDH1 cells [4]: higher only at 5 min but not thereafter
uptake and retention in brain ([5]; 0.5-4 h): very low
tumor uptake ([5]; 0.5 h post injection): 0.84 ± 0.18 % ID/g
blood activity ([5]; 30 min post injection): 0.88 ± 0.16 % ID/g
peak tumor-to-muscle ratio (TMR) ([5]; 2 h): 2.5 ± 1.0
peak tumor-to-blood ratio (TBR) ([5]; 4 h): 3.0 ± 1.3
blood activity ([5]; 4 h post injection): ~ 0.1 % ID/g
liver and intestines, share of injected dose ([5]; 4 h post injection): 87 ± 7 % ID
tumor uptake ([5]; 4 h post injection): 0.33 ± 0.08 % ID/g
stability against dehalogenation in vivo ([5]; mouse, in vivo): stable against dehalogenation in vivo

Cc1ccccc1C(C(=O)NC1CCCCC1)N(C(=O)Cn1ccnc1C)c1cccc(I)c1 (stereo not shown) [compound 1]
enzyme inhibition (maximal) (IDH1-R132H; at 6.12 μM): 100%

Cc1ccccc1C(C(=O)NC1CCCCC1)N(C(=O)CNc1ccc(F)nc1)c1cccc(F)c1 (stereo not shown) [compound 2]
enzyme inhibition (maximal) (IDH1-R132H; at 12.25 μM): 71.3 ± 5.3%
